In ChEMBL document CHEMBL3286314, “Tetraoxane-pyrimidine nitrile hybrids as dual stage antimalarials” (J Med Chem, 2014):
Active and inactive are the calls of the source. The rule behind the calls is not given here.

Experiments:
Plasmodium berghei [1] = experiment: Antiplasmodial activity against liver stage Plasmodium berghei infected in human HuH7 cells assessed as decrease in parasite load at 10 uM treated for 1 hr prior to infection measured after 48 hrs by luciferase luminescence assay; conditions: Huh-7
Plasmodium berghei [2] = experiment: Antiplasmodial activity against Plasmodium berghei ANKA infected in C57Bl/6J mouse assessed as parasitemia level at 30 mg/kg/day, ip qd for 5 days measured on day 18 post-infection by microscopic/flow cytometric analysis; format: functional; conditions: route intraperitoneal
Summary of the method: (§1)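 C57Bl/6J mice infected intraperitoneally with 2 × 10^6 GFP-expressing P. berghei ANKA-infected erythrocytes. Treatment started at parasitemia ca. 3.9% (day 4 postinfection): 30 mg/kg bw once daily ip for 5 days. Controls received equivalent drug vehicle. Parasitemia was followed daily by microscopy and flow cytometry; disease symptoms and survival were also recorded daily.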

Plasmodium falciparum [3] = experiment: Antiplasmodial activity against chloroquine-resistant Plasmodium falciparum W2 after 48 hrs by FACS analysis; format: functional, organism-based; conditions: W2, 48 h
Summary of the method: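 Synchronized ring-stage parasites cultured 48 h with multiple compound concentrations (from 1000× DMSO stocks) in RPMI 1640 with 10% human serum. Fixed in 1% formaldehyde/PBS pH 7.4 for 48 h at room temperature, stained with YOYO-1 (1 nM) in 0.1% Triton X-100/PBS. Parasitemia read by flow cytometry; IC50 from curve fits of percentage of control parasitemia.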

Plasmodium falciparum [4] = experiment: Antiplasmodial activity against chloroquine-sensitive Plasmodium falciparum 3D7 after 48 hrs by FACS analysis; format: functional, organism-based; conditions: 3D7, 48 h
Plasmodium berghei [5] = experiment: Antiplasmodial activity against Plasmodium berghei ANKA infected in C57Bl/6J mouse assessed as parasitemia level at 30 mg/kg/day, ip qd for 5 days measured on day 8 post-infection by microscopic/flow cytometric analysis; format: functional, organism-based
Summary of the method: as §1

Plasmodium falciparum [6] = experiment: Antiplasmodial activity against atovaquone-resistant Plasmodium falciparum FCR3 after 48 hrs by FACS analysis; format: functional, organism-based; conditions: FCR3, 48 h
Plasmodium falciparum [7] = experiment: Inhibition of falcipain-2-mediated hemoglobin degradation in ring stage Plasmodium falciparum assessed as development of swollen digestive vacuoles at 123 nM after 24 hrs
Summary of the method: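 Cultured parasites exposed to 123 nM compound for 24 h starting at ring stage. Examined for swollen digestive vacuoles with erythrocyte-cytoplasm staining characteristics.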

[8] = Selectivity index, ratio of CC50 for mouse NIH/3T3 cells to IC50 for chloroquine-resistant Plasmodium falciparum W2; format: functional
Summary of the method: (§2)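 SI taken as in vitro cytotoxicity IC50 on HEK293T or NIH3T3 cells divided by the P. falciparum W2 growth-inhibition IC50.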

[9] = Cytotoxicity against mouse NIH/3T3 cells; format: cell-based, NIH3T3
Plasmodium berghei [10] = experiment: Antiplasmodial activity against Plasmodium berghei ANKA infected in C57Bl/6J mouse assessed as survival at 30 mg/kg/day, ip qd for 5 days measured on day 18 post-infection; format: functional, organism-based
Summary of the method: as §1

[11] = Half life of the compound in 18 equiv of FeSO4 in aqueous acetonitrile assessed as N'-(5-bromo-2-cyanopyrimidin-4-yl)-N'-isobutyl-4-oxocyclohexanecarbohydrazide level by LC-MS analysis; format: physicochemical; conditions: buffer
Summary of the method: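 Aqueous solution of compound treated with high concentration of iron(II) sulfate; mixture analysed by LCMS. Decomposition to the ketone product fitted to first-order decay kinetics to give the half-life.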

[12] = Inhibition of Plasmodium falciparum recombinant falcipain-2 after 30 mins by spectrofluorometric analysis
Summary of the method: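 Recombinant falcipain-2 (~1 nM) preincubated 30 min at room temperature with inhibitor (from 100× DMSO stocks) in 100 mM sodium acetate pH 5.5, 10 mM dithiothreitol. Then Z-Leu-Arg-AMC substrate added (final 25 μM). Fluorescence monitored continuously for 30 min at room temperature; IC50 from activity plots.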

[13] = Selectivity index, ratio of CC50 for HEK293T cells to IC50 for chloroquine-resistant Plasmodium falciparum W2; format: functional, HEK-293T
Summary of the method: as §2

[14] = Cytotoxicity against HEK293T cells; format: cell-based, HEK-293T; conditions: human
Plasmodium berghei [15] = experiment: Antiplasmodial activity against liver stage Plasmodium berghei infected in human HuH7 cells assessed as decrease in parasite load at 2 uM treated for 1 hr prior to infection measured after 48 hrs by luciferase luminescence assay; conditions: Huh-7

SMILES | Activity (Plasmodium berghei [1]) | Activity (Plasmodium berghei [2]) [%] | IC50 (Plasmodium falciparum [3]) [nM] | IC50 (Plasmodium falciparum [4]) [nM] | Activity (Plasmodium berghei [5]) | IC50 (Plasmodium falciparum [6]) [nM] | inhibition (Plasmodium falciparum [7]) | Ratio CC50/IC50 [8] | CC50 [9] [nM] | Activity (Plasmodium berghei [10]) | t1/2 [11] [h] | IC50 [12] [nM] | Ratio CC50/IC50 [13] | CC50 [14] [nM] | Activity (Plasmodium berghei [15])
COc1cc(NC(C)CCCN)c2ncccc2c1 (stereo not given) | Active |  |  |  |  |  |  |  |  |  |  |  |  |  | 
CC(C)CN(NC(=O)C1CCC2(CC1)OOC1(OO2)C2CC3CC(C2)CC1C3)c1nc(C#N)ncc1Cl (stereo not given) |  | 51 | 33.8 | 80.9 | Active | 53.3 | Active | 133 | 4500 | Active | 5.1 | 3.4 | >2959 | > 100000 | 
N#Cc1ncc(Br)c(N(NC(=O)C2CCC3(CC2)OOC2(OO3)C3CC4CC(C3)CC2C4)C2CCCCC2)n1 (stereo not given) |  |  | 22.4 | 78.5 |  | 81.2 | Active | 63 | 1400 |  |  | 25.3 | >4464 | > 100000 | 
CC(C)CN(NC(=O)C1CCC2(CC1)OOC1(OO2)C2CC3CC(C2)CC1C3)c1cc(Cl)nc(C#N)n1 (stereo not given) |  |  | 48.9 | 28.4 |  | 37.7 | inactive | 35 | 1700 |  |  | 978 | >2045 | > 100000 | 
N#Cc1ncc(Br)c(N(CC2CCCC2)NC(=O)C2CCC3(CC2)OOC2(OO3)C3CC4CC(C3)CC2C4)n1 (stereo not given) |  |  | 29.5 | 70.7 |  |  |  | 186 | 5500 |  |  | 112 | >3390 | > 100000 | 
O=C1C(O)=C([C@H]2CC[C@H](c3ccc(Cl)cc3)CC2)C(=O)c2ccccc21 |  |  |  |  |  |  |  |  |  |  |  |  |  |  | Active
CC(C)CN(NC(=O)C1CCC(=O)CC1)c1nc(C#N)ncc1Br | Active |  | 48.1 | 48.2 |  |  | Active | >2079 | > 100000 |  |  | 58.4 | >2079 | > 100000 | Active
CC(C)CN(NC(=O)C1CCC2(CC1)OOC1(OO2)C2CC3CC(C2)CC1C3)c1ccnc(C#N)n1 (stereo not given) |  |  | 47.3 | 13.1 |  | 30.3 | inactive | 19 | 900 |  |  | 909 | >2114 | > 100000 | 
C[C@@H]1CC[C@H]2[C@@H](C)C(=O)O[C@@H]3O[C@@]4(C)CC[C@@H]1[C@]32OO4 [ARTEMISININ] | inactive |  | 14.1 | 36.2 |  | 7.7 |  |  |  |  |  |  |  |  | inactive
CC(C)CN(NC(=O)C1CCC2(CC1)OOC1(OO2)C2CC3CC(C2)CC1C3)c1nc(C#N)ncc1Br (stereo not given) |  |  | 9.8 | 58.1 |  |  | Active | 816 | 8000 |  |  | 16.4 | >10000 | > 100000 | 
CC(C)CN(NC(=O)CC1CCC2(CC1)OOC1(OO2)C2CC3CC(C2)CC1C3)c1nc(C#N)ncc1Br (stereo not given) |  |  | 22.8 | 18.9 |  |  | Active | 101 | 2300 |  |  | 95.1 | 3750 | 85500 | 
